Experimental data as given in ChEMBL document CHEMBL1140888, “Synthesis, trypanocidal activity and docking studies of novel quinoxaline-N-acylhydrazones, designed as cruzain inhibitors candidates” (Bioorg Med Chem, 2009).

Assays:
Trypanosoma cruzi [1] = test: Antitrypanosomal activity against Trypanosoma cruzi Tulahuen 2 at 25 uM relative to nifurtimox; format: functional; settings: read-out: GI
How it was run: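 Epimastigotes of Tulahuen 2 strain exposed to 25 µM compound, up to 1% DMSO. A600 read right after inoculation (day 0) and at day 5. %inhibition = {1 − [(Ap − A0p)/(Ac − A0c)]} × 100 against drug-free control. Means of three independent experiments; nifurtimox as reference drug.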

Trypanosoma cruzi [2] = test: Antitrypanosomal activity against Trypanosoma cruzi Tulahuen 2; format: functional, organism-based
How it was run: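 Epimastigotes of T. cruzi Tulahuen 2 grown with compound, up to 1% DMSO tolerated. Growth followed as absorbance at 600 nm at day 0 and day 5. Percent inhibition taken relative to drug-free control. IC50 determined only for compounds giving >80% inhibition at 25 µM. Means of three independent experiments; nifurtimox reference.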

J774 [3] = test: Cytotoxicity against mouse J774 cells at 400 uM after 48 hrs by MTT assay; format: cell-based; settings: j774, 48 h
How it was run: (§1)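 J-774 macrophages seeded at 100.000 cells/well in RPMI 1640 with 20% heat-inactivated FCS, attached 48 h at 37 °C, 5% CO2. Exposed to 100, 200 or 400 µM for 48 h, washed with PBS, then MTT 0.4 mg/mL for 3 h at 37 °C. Formazan dissolved in DMSO, OD595 read. %cytotoxicity corrected for compound-in-medium blanks; triplicate wells, six growth controls.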

J774 [4] = test: Cytotoxicity against mouse J774 cells after 48 hrs by MTT assay; format: cell-based; settings: J774, 48 h; how it was run: as §1
[5] = Selectivity index, ratio of IC50 for mouse J774 cells to IC50 for Trypanosoma cruzi Tulahuen 2; format: toxicity, cell-based; settings: J774 cells (versus Trypanosoma cruzi Tulahuen 2), read-out: Ratio IC50

Work on `O=C(N/N=C/c1ccccc1)c1nc2ccccc2nc1-c1ccccc1` yielded an inhibition of growth at 25 µM (Trypanosoma cruzi [1]) of 3%.
Work on `O=C(N/N=C/c1ccc(F)cc1)c1nc2ccccc2nc1-c1ccccc1` yielded an inhibition of growth at 25 µM (Trypanosoma cruzi [1]) of 22%.
With `O=C(N/N=C/c1ccc(Br)cc1)c1nc2ccccc2nc1-c1ccccc1` the inhibition of growth at 25 µM (Trypanosoma cruzi [1]) was 40%.
In the case of `O=C(N/N=C/c1ccncc1)c1nc2ccccc2nc1-c1ccccc1`, the inhibition of growth at 25 µM (Trypanosoma cruzi [1]) is reported as 0%.
With `CN(C)c1ccc(/C=N/NC(=O)c2nc3ccccc3nc2-c2ccccc2)cc1` the inhibition of growth at 25 µM (Trypanosoma cruzi [1]) was 29%.
With `O=C(N/N=C/c1ccc([N+](=O)[O-])cc1)c1nc2ccccc2nc1-c1ccccc1` the inhibition of growth at 25 µM (Trypanosoma cruzi [1]) was 19%.
For `O=C(N/N=C/c1ccccc1O)c1nc2ccccc2nc1-c1ccccc1`, the inhibition of growth at 25 µM (Trypanosoma cruzi [1]) was 96%, the IC50 (Trypanosoma cruzi [2]) was 15.9 µM and the Activity (J774 [3]) was 14%. For the same compound, the IC50 (J774 [4]) was > 400 µM and the selectivity ratio [5] was > 25.2.
Work on `O=C(N/N=C/c1ccc(O)cc1)c1nc2ccccc2nc1-c1ccccc1` yielded an inhibition of growth at 25 µM (Trypanosoma cruzi [1]) of 27%.
Compound `O=C(N/N=C/c1ccccn1)c1nc2ccccc2nc1-c1ccccc1` has an inhibition of growth at 25 µM (Trypanosoma cruzi [1]) of 0%.
Compound `Cc1nc2ccccc2nc1C(=O)N/N=C/c1ccccc1O` has an inhibition of growth at 25 µM (Trypanosoma cruzi [1]) of 81%, an IC50 (Trypanosoma cruzi [2]) of 20 µM and an Activity (J774 [3]) of 12%. For the same compound, the IC50 (J774 [4]) was > 400 µM and the selectivity ratio [5] was > 20.
With `O=C(N/N=C/c1ccc(Cl)cc1)c1nc2ccccc2nc1-c1ccccc1` the inhibition of growth at 25 µM (Trypanosoma cruzi [1]) was 53%.
`CC(C)c1ccc(/C=N/NC(=O)c2nc3ccccc3nc2-c2ccccc2)cc1` gave an inhibition of growth at 25 µM (Trypanosoma cruzi [1]) of 36%.
Work on `O=C(N/N=C/c1ccccc1Cl)c1nc2ccccc2nc1-c1ccccc1` yielded an inhibition of growth at 25 µM (Trypanosoma cruzi [1]) of 35%.
With `O=C(N/N=C/c1cccc(Cl)c1)c1nc2ccccc2nc1-c1ccccc1` the inhibition of growth at 25 µM (Trypanosoma cruzi [1]) was 47%.
Compound `O=C(N/N=C/c1ccco1)c1nc2ccccc2nc1-c1ccccc1` has an inhibition of growth at 25 µM (Trypanosoma cruzi [1]) of 0%.
For `CC(=O)N1CCN(c2ccc(OCC3COC(Cn4ccnc4)(c4ccc(Cl)cc4Cl)O3)cc2)CC1` (centres undefined) [KETOCONAZOLE], the Activity (J774 [3]) was 100%, the IC50 (J774 [4]) was < 50 µM and the selectivity ratio [5] was < 5.
`CN(C/C=C/C#CC(C)(C)C)Cc1cccc2ccccc12` [TERBINAFINE] showed an Activity (J774 [3]) of 100%, an IC50 (J774 [4]) of 88 µM and a selectivity ratio [5] of 5.1.
